Measurements: PMC3724457 (Cellular and molecular life sciences : CMLS, 2009)
Like-named read-outs stand apart in the source and are kept apart here. *1 amine or outer side, *2 acyl side, *3 side chain or, on linkers, in order; H or OH if unused. Where a SMILES comes first, the peptide text is derived from it. Bridges are numbered along the chain shown (N, C = ends). Roman numbers before positions name the chains, in order. [ ]: non-standard residue; d: D form. Actinocin(9to1) = Cc1c2oc3c(C)ccc(C(=O)[*:1])c3nc-2c(C(=O)[*:2])c(N)c1=O; NMeV = CN[C@H](C(=O)O)C(C)C; Sar = CNCC(=O)O

B1: GST-ZO1-PDZ2 WT (domain or fragment, human)
chain: KVTLVKSRKNEEYGLRLASHIFVKEISQDSLAARDGNIQEGDVVLKINGTVTENMSLTDAKTLIERSKGKLKMVVQRDE

What was measured:
nuclear speckles = conditions: transcriptional inhibition; ref [39]; cited from earlier work
GST-ZO2-PDZ2 WT (mouse) = experiment: SEC
[1] = target: Connexin 43 (Cx43) C-terminal peptide; experiment: ITC
ZO-1 PDZ2 R193A [2] = target: ZO-1 PDZ2 R193A (Homo sapiens, UniProt Q07157, R193A); experiment: ITC peptide binding
Summary of the method: (§1)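 Each PDZ2 domain, wild type or point mutant, was held at 20 μM in 20 mM HEPES, 150 mM NaCl, pH 7.5, degassed. It was titrated with 20 × 15 μl injections of 200 μM Cx43 C-terminal 20-mer peptide, stirred at 250 rpm, with 5 min between injections. Peptide-into-buffer dilution heat was subtracted, and integrated data were fitted to a binding model. Representative of duplicate runs.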

ZO-1 PDZ2 K194A [3] = target: ZO-1 PDZ2 K194A (Homo sapiens, UniProt Q07157, K194A); experiment: ITC peptide binding
Summary of the method: as §1

ZO-1 PDZ2 R201A = ZO-1 PDZ2 R201A (Homo sapiens, UniProt Q07157, R201A); experiment: ITC peptide binding
Sequence of ZO-1 PDZ2 R201A (Q07157 186-264 R201A limits assumed): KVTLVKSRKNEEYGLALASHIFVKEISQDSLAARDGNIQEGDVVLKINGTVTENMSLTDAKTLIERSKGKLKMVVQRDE
Summary of the method: as §1

ZO-1 PDZ2 R219A [4] = target: ZO-1 PDZ2 R219A (Homo sapiens, UniProt Q07157, R219A); experiment: ITC peptide binding
Summary of the method: as §1

ZO-1 PDZ2 K246A = ZO-1 PDZ2 K246A (Homo sapiens, UniProt Q07157, K246A); experiment: ITC peptide binding
Sequence of ZO-1 PDZ2 K246A (Q07157 186-264 K246A limits assumed): as the sequence (Q07157 186-264 R201A limits assumed) above, with A16R, K61A counted along it
Summary of the method: as §1

GST-ZO1-PDZ2 [5] = experiment: Kinetic SPR measurements; format: binding, human; conditions: 1 µM protein, POPC/POPE/POPS/PtdInsP (37:40:20:3) vesicles, 20 mM HEPES pH 7.4, 0.16 M KCl
Summary of the method: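 GST-fused PDZ2 was expressed in E. coli BL21(DE3) with IPTG induction at 37°C for 4 h, then purified on glutathione-Sepharose. Active sensor surface carried PtdInsP-containing vesicles and the control surface carried POPC/POPE (60:40) vesicles, both from 0.4 mg/ml lipid solution and loaded to equal RU. Seven PtdInsP species were compared. Kinetic data gave relative membrane affinity only; no Kd was derived.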

[6] = test system: GST-ZO2-PDZ2 WT binding to Cx43 peptide; experiment: Pull-down competition by phospholipids; design: species or system mouse; conditions: 3 µg GST-ZO2-PDZ2 WT preincubated with phospholipid liposomes
Summary of the method: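 3 μg GST-ZO-2 PDZ2 WT was preincubated with phospholipid liposomes at increasing concentrations. It was then pulled down with Cx43 C-terminal 20-mer peptide coupled to CNBr-activated Sepharose 4B at 5–7 mg/ml.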

GST-ZO1-PDZ2 [7] = experiment: ELISA PtdInsP binding assay; design: species or system human; conditions: ELISA on PIP plates, absorbance 450 nm, n=3, protein 10 nM, 1 h room temperature
Summary of the method: (§2)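 GST-fusion PDZ2 domains (ZO-1 human, ZO-2 mouse) or GST-PH domain of PLC-δ1 (positive control) at 10 nM, with GST as negative control, were incubated 1 h at room temperature on preblocked PtdInsP-coated plates. Wells were washed three times with PBS/0.1% Tween-20, then probed 1 h at room temperature with HRP-anti-GST. Detection used TMB substrate with absorbance at 450 nm; mean ± SD, n = 3.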

GST-ZO2-PDZ2 = experiment: ELISA PtdInsP binding assay; design: species or system mouse; conditions: ELISA on PIP plates, absorbance 450 nm, n=3, protein 10 nM, 1 h room temperature
Summary of the method: as §2

[8] = target: Connexin43 (Homo sapiens) (UniProt P17302); conditions: cited from earlier work
[9] = target: Connexin43 (Homo sapiens) (UniProt P17302); conditions: cited from earlier work; remark: listed apart in the source
GST-ZO1-PDZ1–3 = experiment: Lipid-overlay assay; format: binding, human; conditions: PIP strips, not quantitative, no membrane environment
Summary of the method: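 A GST-fused human ZO-1 PDZ1–3 construct was overlaid on nitrocellulose membranes carrying immobilised phospholipids, following the manufacturer's protocol. GST served as negative control and the GST-PH domain of LL5α as positive control. Lipids were not in a membrane environment, and the readout is qualitative.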

SEC = target: the molecule itself; experiment: SEC
GST-ZO1-PDZ2 WT = target: B1; experiment: ITC
ZO-1 PDZ2 R193A [10] = target: T1, ZO-1 PDZ2 R193A (human, UniProt Q07157 186-264, R193A); experiment: ITC
T1 sequence: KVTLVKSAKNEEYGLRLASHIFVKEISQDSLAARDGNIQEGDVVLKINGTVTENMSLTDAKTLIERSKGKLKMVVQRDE

ZO-1 PDZ2 K194A [11] = target: T2, ZO-1 PDZ2 K194A (human, UniProt Q07157 186-264, K194A); experiment: ITC
T2 sequence: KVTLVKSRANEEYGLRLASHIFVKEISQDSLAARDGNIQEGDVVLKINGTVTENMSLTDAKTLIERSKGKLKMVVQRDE

ZO-1 PDZ2 R219A [12] = target: T3, ZO-1 PDZ2 R219A (human, UniProt Q07157 186-264, R219A); experiment: ITC
T3 sequence: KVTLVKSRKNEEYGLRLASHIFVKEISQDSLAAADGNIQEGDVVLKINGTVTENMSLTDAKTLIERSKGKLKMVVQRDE

ZO-1 PDZ2 R251A = target: T4, ZO-1 PDZ2 R251A (human, UniProt Q07157 186-264, R251A); experiment: ITC
T4 sequence: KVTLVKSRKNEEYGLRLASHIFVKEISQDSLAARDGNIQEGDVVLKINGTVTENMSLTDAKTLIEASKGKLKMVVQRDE

ZO-1 PDZ2 K253A = target: T5, ZO-1 PDZ2 K253A (human, UniProt Q07157 186-264, K253A); experiment: ITC
T5 sequence: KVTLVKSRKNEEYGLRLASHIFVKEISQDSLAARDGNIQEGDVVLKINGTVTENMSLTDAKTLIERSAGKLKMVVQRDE

ZO-1 PDZ2 R251AK253A = target: T6, ZO-1 PDZ2 R251AK253A (human, UniProt Q07157 186-264, R251A | K253A); experiment: ITC
T6 sequence: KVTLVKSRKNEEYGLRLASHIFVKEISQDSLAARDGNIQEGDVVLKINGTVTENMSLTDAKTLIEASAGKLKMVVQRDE

Cc1c2oc3c(C)ccc(C(=O)N[C@@H]4C(=O)N[C@H](C(C)C)C(=O)N5CCC[C@H]5C(=O)N(C)CC(=O)N(C)[C@@H](C(C)C)C(=O)O[C@@H]4C)c3nc-2c(C(=O)N[C@@H]2C(=O)N[C@H](C(C)C)C(=O)N3CCC[C@H]3C(=O)N(C)CC(=O)N(C)[C@@H](C(C)C)C(=O)O[C@@H]2C)c(N)c1=O [actinomycin D] (I: T[dV]P[Sar][NMeV] / II: T[dV]P[Sar][NMeV]; ester I:1-I:C, II:1-II:C; linker I:N-II:N via Actinocin(9to1))
speckle protein distribution (nuclear speckles): fewer and/or abnormally large clusters

GST-ZO2-PDZ2 WT (domain or fragment)
stoichiometry N (GST-ZO2-PDZ2 WT (mouse)): 2
Kd [1]: 9.9 µM

NH2.PSSRASSRASSRPRPDDLEI.OH [Connexin43 peptide]
effect of mutation on peptide affinity (ZO-1 PDZ2 R193A [2]): little effect
effect of mutation on peptide affinity (ZO-1 PDZ2 K194A [3]): little effect
binding to the Cx43 peptide (ZO-1 PDZ2 R201A): no significant binding
effect of mutation on peptide binding (ZO-1 PDZ2 R219A [4]): no effect
binding to the Cx43 peptide (ZO-1 PDZ2 K246A): no significant binding

Phosphatidylinositol 4,5-bisphosphate [PtdIns(4,5)P2]
PtdInsP selectivity (relative binding) (GST-ZO1-PDZ2 [5]): followed by PtdIns(3,4,5)P3, PtdIns(4,5)P2 and PtdIns(3,5)P2

PtdIns(3,4)P2
inhibition of association of GST-ZO2-PDZ2 with the Cx43 peptide [6]: inhibited association
PtdInsP binding as compared to PtdIns(4,5)P2 or PtdIns(3,5)P2 (GST-ZO1-PDZ2 [7]): slightly stronger
PtdInsP binding as compared to PtdIns(4,5)P2 or PtdIns(3,5)P2 (GST-ZO2-PDZ2): slightly stronger
PtdInsP selectivity (relative binding) (GST-ZO1-PDZ2 [5]): slight preference

PtdIns(3,4,5)P3
inhibition of association of GST-ZO2-PDZ2 with the Cx43 peptide [6]: inhibited association
PtdInsP binding as compared to PtdIns(4,5)P2 or PtdIns(3,5)P2 (GST-ZO1-PDZ2 [7]): slightly stronger
PtdInsP binding as compared to PtdIns(4,5)P2 or PtdIns(3,5)P2 (GST-ZO2-PDZ2): slightly stronger
PtdInsP selectivity (relative binding) (GST-ZO1-PDZ2 [5]): followed by PtdIns(3,4,5)P3, PtdIns(4,5)P2 and PtdIns(3,5)P2

PtdIns(3,5)P2
PtdInsP selectivity (relative binding) (GST-ZO1-PDZ2 [5]): followed by PtdIns(3,4,5)P3, PtdIns(4,5)P2 and PtdIns(3,5)P2

ZO-1 PDZ2 (from UniProt Q07157)
Kd [8]: 15.5 µM

ZO-2 PDZ2 (from UniProt Q9UDY2)
Kd [9]: 391 µM

phosphatidic acid [PA]
lipid binding (GST-ZO1-PDZ1–3): bound non-selectively

phosphatidylinositol [PtdIns]
lipid binding (GST-ZO1-PDZ1–3): bound non-selectively

phosphatidylserine [PS]
inhibition of association of GST-ZO2-PDZ2 with the Cx43 peptide [6]: no effect
lipid binding (GST-ZO1-PDZ1–3): bound non-selectively

B1
stoichiometry N (SEC): 2

PSSRASSRASSRPRPDDLEI [Connexin 43 (Cx43) C-terminal peptide]
Kd (GST-ZO1-PDZ2 WT): 9.9 ± 1.3 µM
Kd (ZO-1 PDZ2 R193A [10]): 11 ± 2.1 µM
Kd (ZO-1 PDZ2 K194A [11]): 12 ± 1.6 µM
Kd (ZO-1 PDZ2 R219A [12]): 11 ± 1.6 µM
Kd (ZO-1 PDZ2 R251A): 19 ± 3.4 µM
Kd (ZO-1 PDZ2 K253A): 22 ± 3.6 µM
Kd (ZO-1 PDZ2 R251AK253A): 21 ± 3.2 µM
